Assay results from ChEMBL document CHEMBL2146441, “2,6-Disubstituted imidazo[2,1-b][1,3,4]thiadiazoles: search for anticancer agents” (2012).

Key:
Type in all cases: functional
HCT-15 = experiment: Cytotoxicity against human HCT15 cells assessed as cell growth at 10^-5 M after 48 hrs by SRB assay; settings: HCT-15, 48 h, read-out: Activity
Method in brief: (§1)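 NCI-60 five-dose screen. Cells were grown in RPMI 1640 with 5% FBS and seeded at 5000–40,000 cells/well according to doubling time. They were pre-incubated 24 h at 37 °C in 5% CO₂, and time-zero (Tz) plates were TCA-fixed at drug addition. Five 10-fold dilutions of DMSO stock were applied for 48 h. Read-out was SRB staining, 515 nm absorbance, with percent growth calculated versus Tz and untreated control.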

MOLT-4 [1] = experiment: Cytotoxicity against human MOLT4 cells assessed as cell growth at 10^-8 M after 48 hrs by SRB assay; settings: MOLT-4, 48 h, read-out: Activity
HCT-116 = experiment: Cytotoxicity against human HCT116 cells assessed as cell growth at 10^-7 M after 48 hrs by SRB assay; settings: HCT-116, 48 h, read-out: Activity; method in brief: as §1
OVCAR-8 = experiment: Cytotoxicity against human OVCAR8 cells assessed as cell growth at 10^-5 M after 48 hrs by SRB assay; settings: OVCAR-8, 48 h, read-out: Activity
UACC-257 = experiment: Cytotoxicity against human UACC257 cells assessed as cell growth at 10^-4 M after 48 hrs by SRB assay; settings: UACC-257, 48 h, read-out: Activity
LOX IMVI = experiment: Cytotoxicity against human LOXIMVI cells assessed as cell growth at 10^-5 M after 48 hrs by SRB assay; settings: read-out: Activity
ACHN = experiment: Growth inhibition of human ACHN cells after 48 hrs by SRB assay; settings: for CC50: read-out: LC50 (the source's name)
Method in brief: (§2)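 Same 48 h NCI-60 five-dose SRB protocol. Adherent lines were fixed with cold TCA at 10% final; suspension lines such as CCRF-CEM were fixed with 16% final TCA. Stain was 0.4% SRB in 1% acetic acid for 10 min, solubilized in 10 mM Tris base and read at 515 nm. GI50 came from log concentration–growth curves, solving [(Ti−Tz)/(C−Tz)]×100 = 50.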

[2] = Cytotoxicity against human Hs 578T cells assessed as cell growth at 10^-6 M after 48 hrs by SRB assay; settings: read-out: Activity; method in brief: as §1
SF-268 = experiment: Cytotoxicity against human SF268 cells assessed as cell growth at 10^-5 M after 48 hrs by SRB assay; settings: SF-268, 48 h, read-out: Activity
[3] = Cytotoxicity against human […] cells assessed as cell growth at 10^-6 M after 48 hrs by SRB assay; settings: 48 h, read-out: Activity
NCI-H226 = experiment: Growth inhibition of human NCI-H226 cells after 48 hrs by SRB assay; settings: NCI-H226, 48 h; for CC50: read-out: LC50 (the source's name)
Method in brief: (§3)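 Adherent NCI-60 lines grown in RPMI 1640 with 5% FBS, seeded at 5000–40,000 cells/well, and preincubated 24 h at 37 °C, 5% CO2. Compound, stocked in DMSO, given either once at 10^-5 M or at five 10-fold dilutions for 48 h. Cells fixed with cold TCA (final 10%), stained with 0.4% SRB, and read at 515 nm. GI50 taken as 50% reduction in net protein increase versus time-zero and control plates.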

MOLT-4 [4] = experiment: Cytotoxicity against human MOLT4 cells assessed as cell growth at 10^-6 M after 48 hrs by SRB assay; settings: MOLT-4, 48 h, read-out: Activity
UO-31 = experiment: Cytotoxicity against human UO31 cells assessed as cell growth at 10^-8 M after 48 hrs by SRB assay; settings: UO-31, 48 h, read-out: Activity
A498 [5] = experiment: Cytotoxicity against human A498 cells assessed as cell growth at 10^-6 M after 48 hrs by SRB assay; settings: A498, 48 h, read-out: Activity
Method in brief: (§4)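 NCI-60 screen: lines kept in RPMI 1640 with 5% FBS, seeded at 5000–40,000 cells/well by doubling time, preincubated 24 h at 37 °C in 5% CO2. Time-zero plates TCA-fixed at drug addition. DMSO stocks diluted in medium, 48 h exposure. Fixation in cold TCA (final 10% adherent, 16% suspension), 0.4% SRB stain, solubilised in 10 mM Tris base, A515. Percent growth computed against control and time-zero.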

HT-29 = experiment: Cytotoxicity against human HT-29 cells assessed as cell growth at 10^-7 M after 48 hrs by SRB assay; settings: HT-29, 48 h, read-out: Activity; method in brief: as §1
U-251 = experiment: Cytotoxicity against human U251 cells assessed as cell growth at 10^-5 M after 48 hrs by SRB assay; settings: U-251, 48 h, read-out: Activity
MDA-MB-231 = experiment: Cytotoxicity against human MDA-MB-231 cells assessed as cell growth at 10^-6 M after 48 hrs by SRB assay; settings: MDA-MB-231, 48 h, read-out: Activity
CAKI-1 = experiment: Growth inhibition of human Caki1 cells after 48 hrs by SRB assay; settings: CAKI-1, 48 h; method in brief: as §2
SK-MEL-2 = experiment: Cytotoxicity against human SK-MEL-2 cells assessed as cell growth at 10^-6 M after 48 hrs by SRB assay; settings: SK-MEL-2, 48 h, read-out: Activity
HCC 2998 = experiment: Cytotoxicity against human HCC2998 cells assessed as cell growth at 10^-4 M after 48 hrs by SRB assay; settings: HCC 2998, 48 h, read-out: Activity; method in brief: as §4
OVCAR-4 = experiment: Growth inhibition of human OVCAR4 cells after 48 hrs by SRB assay; settings: OVCAR-4, 48 h; method in brief: as §3
NCI-H460 [6] = experiment: Cytotoxicity against human NCI-H460 cells assessed as cell growth at 10^-4 M after 48 hrs by SRB assay; settings: NCI-H460, 48 h, read-out: Activity
NCI-H460 [7] = experiment: Cytotoxicity against human NCI-H460 cells assessed as cell growth at 10^-6 M after 48 hrs by SRB assay; settings: NCI-H460, 48 h, read-out: Activity
A498 [8] = experiment: Cytotoxicity against human A498 cells assessed as cell growth at 10^-7 M after 48 hrs by SRB assay; settings: A498, 48 h, read-out: Activity; method in brief: as §4
[9] = Growth inhibition of human […] cells after 48 hrs by SRB assay
Method in brief: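 Leukemia suspension lines grown in RPMI 1640 with 5% FBS, seeded at 5000–40,000 cells/well, and preincubated 24 h at 37 °C, 5% CO2. Compound, stocked in DMSO, given either once at 10^-5 M or at five 10-fold dilutions for 48 h. Settled cells fixed with 80% TCA (final 16%), stained with SRB, and read at 515 nm. GI50 calculated against time-zero and control growth.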

SF-539 = experiment: Cytotoxicity against human SF539 cells assessed as cell growth at 10^-8 M after 48 hrs by SRB assay; settings: SF-539, 48 h, read-out: Activity

| Compound | growth at 10 µM (HCT-15) | growth at 0.01 µM (MOLT-4 [1]) | growth at 0.1 µM (HCT-116) | growth at 10 µM (OVCAR-8) | growth at 100 µM (UACC-257) | growth at 10 µM (LOX IMVI) | GI50 (ACHN) | TGI (ACHN) | CC50 (ACHN) | growth at 1 µM [2] | growth at 10 µM (SF-268) | growth at 1 µM [3] | GI50 (NCI-H226) | TGI (NCI-H226) | CC50 (NCI-H226) | growth at 1 µM (MOLT-4 [4]) | growth at 0.01 µM (UO-31) | growth at 1 µM (A498 [5]) | growth at 0.1 µM (HT-29) | growth at 10 µM (U-251) | other results |
| --- | --- | --- | --- | --- | --- | --- | --- | --- | --- | --- | --- | --- | --- | --- | --- | --- | --- | --- | --- | --- | --- |
| COc1ccc(-c2nn3cc(-c4ccc(O)cc4O)nc3s2)cc1 | 32% | 100% | 93% | 7% | -5% | 4% | 3.52 µM | > 100 µM | > 100 µM | 71% | 14% | 69% | 1.43 µM | 6.95 µM | > 100 µM | 78% | 84% | 34% | 94% | -41% | growth at 1 µM (MDA-MB-231): 66%; GI50 (CAKI-1): 2.07 µM; LC50 (50% lethal concentration) (CAKI-1): > 100 µM; TGI (CAKI-1): 28.9 µM; growth at 1 µM (SK-MEL-2): 85%; growth at 100 µM (HCC 2998): -3%; GI50 (OVCAR-4): 1.38 µM; TGI (OVCAR-4): 3.39 µM; growth at 100 µM (NCI-H460 [6]): 2%; growth at 1 µM (NCI-H460 [7]): 75%; growth at 0.1 µM (A498 [8]): 70%; GI50 [9]: 2.08 µM; LC50 [9]: > 100 µM; TGI [9]: > 100 µM; growth at 0.01 µM (SF-539): 105% |
| COc1ccc(-c2nn3cc(-c4cccc(N)c4)nc3s2)cc1 | 36% | 103% | 99% | 31% | 7% | 26% | 4.5 µM | 21.8 µM | 91.3 µM | 76% | 26% | 55% | 1.53 µM | 16.2 µM | 71.6 µM | 76% | 86% | 53% | 100% | 44% | growth at 1 µM (MDA-MB-231): 61%; GI50 (CAKI-1): 0.743 µM; LC50 (50% lethal concentration) (CAKI-1): > 100 µM; TGI (CAKI-1): 10.9 µM; growth at 1 µM (SK-MEL-2): 79%; growth at 100 µM (HCC 2998): 6%; GI50 (OVCAR-4): 1.54 µM; TGI (OVCAR-4): 15.1 µM; CC50 (OVCAR-4; read-out: LC50 (the source's name)): > 100 µM; growth at 100 µM (NCI-H460 [6]): -31%; growth at 1 µM (NCI-H460 [7]): 76%; growth at 0.1 µM (A498 [8]): 79%; GI50 [9]: 1.28 µM; LC50 [9]: > 100 µM; TGI [9]: 26.7 µM; growth at 0.01 µM (SF-539): 101% |
